Assay outcomes: PubChem BioAssay, several laboratories
Shown are actives, neighbours in structure and some others; about 2.6% of the full set was active somewhere.
SENP1 FRET inh = SENP1 (human) catalytic domain inhibition. Q9P0U3. recombinant SENP1 catalytic domain, CyPet-SUMO1-YPet FRET cleavage. inhibition, % at 10 µM. 0.21% of 360,000 active. AID 624204;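 active = inhibition at least 30% at 10 µM, raw YFP signal under a set limit, fluorescence ratio 0.5 to 1.5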;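 note: 0% = enzyme with DMSO and 100% = no enzyme wells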
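Test system: recombinant human SENP1 catalytic domain, His6-tagged / Medium: pH 8 Tris buffer with EDTA, NaCl, BME, BSA, NP40, catalase / Also added: SUMO1 FRET substrate flanked by Cypet and Ypet, 25 nM / Times: 50 min reaction at room temperature / Signal: FRET, CFP and YFP emission / Control set: no-enzyme low control and enzyme-plus-DMSO high control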
SENP8 block-1 = SENP8 protease inhibition. 1.2% of 330,000 active. AID 2540. Q96LD8. purified SENP8, Z-RLRGG-aminoluciferin cleavage, luminescence. inhibition, % at 10 µM; in the data active = inhibition above about 50%
SENP6 inh = inhibitors of human SENP6 protease. inhibition, % at 10 µM. 1.8% of 330,000 active. Recombinant SENP6 catalytic domain, aminoluciferin luminescence. Q9GZR1;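 active = inhibition above about 50% at the single tested dose, limit read from the data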;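 note: plate controls were DMSO wells with enzyme for no effect and DMSO wells lacking enzyme for full effect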
SENP7 inh = inhibitors of human SENP7 protease; Q9BQF6; recombinant SENP7, Z-RLRGG-aminoluciferin luminescence, 40 min; inhibition, % at 5 µM; 1.5% of 330,000 active;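 active = inhibition above about 50% at the single test dose, limit read from the data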;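 note: plate controls were DMSO with enzyme for no effect and no enzyme buffer wells for full effect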
Target sequence (Q9BQF6 706-1050 limits assumed): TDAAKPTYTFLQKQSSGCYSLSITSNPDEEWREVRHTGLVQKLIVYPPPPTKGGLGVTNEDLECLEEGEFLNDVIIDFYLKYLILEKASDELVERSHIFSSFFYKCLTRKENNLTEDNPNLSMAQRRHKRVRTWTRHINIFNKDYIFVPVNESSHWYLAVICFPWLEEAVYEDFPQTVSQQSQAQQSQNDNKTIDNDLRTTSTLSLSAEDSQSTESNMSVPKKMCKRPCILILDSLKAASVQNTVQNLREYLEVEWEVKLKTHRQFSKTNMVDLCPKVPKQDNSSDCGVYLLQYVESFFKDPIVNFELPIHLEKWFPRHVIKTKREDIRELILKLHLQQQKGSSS
Platelet DG rel = platelet dense granule release activity. AID 1663. human platelet-rich plasma, SFLLRN dense granule ATP release, luminescence. 0.22% of 300,000 active. inhibition, %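 (compounds screened at 7.5 µM in platelet-rich plasma)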;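 active = mean replicate score, as percent of positive control, at or above 50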
SENP8 block-2 = SENP8 (human) protease inhibition. recombinant SENP8, Nedd8 substrate fluorescence. inhibition, % at 20 µM. 0.64% of 360,000 active. AID 602440. Q96LD8; in the data active = inhibition mostly above about 40%, no sharp cut-off; inactive = mostly below about 27%
SENP8 conf = human SENP8 inhibition, confirmed; shares compounds with SENP7 inh; Recombinant SENP8, Z-RLRGG-aminoluciferin luminescence, 60 min; inhibition, % at 12.5 µM; 40% of 6,200 active; AID 488912;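 active = mean inhibition across replicates above about 50%, limit read from the data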
SENP6 conf = confirmation of human SENP6 protease inhibitors; shares compounds with SENP7 inh; recombinant SENP6, Z-RLRGG-aminoluciferin luminescence; inhibition, % at 12.5 µM; 58% of 6,200 active; AID 488915
SENP7 conf = human SENP7 inhibition, confirmed; shares compounds with SENP7 inh; recombinant SENP7, Z-RLRGG-aminoluciferin luminescence, 40 min; inhibition, % at 12.5 µM; 69% of 6,200 active; AID 488917
Casp3 select = inhibits human caspase-3 in SENP selectivity test; purified caspase-3, Z-DEVD-aminoluciferin luminescence, 60 min; AID 488918; 60% of 6,200 active; inhibition, % at 12.5 µM; shares compounds with SENP7 inh;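 active = mean inhibition above about 50%, limit read from the data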;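 note: plate controls were enzyme with DMSO for no effect and wells without caspase-3 for full effect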
Target sequence (P42574 28-227 limits assumed): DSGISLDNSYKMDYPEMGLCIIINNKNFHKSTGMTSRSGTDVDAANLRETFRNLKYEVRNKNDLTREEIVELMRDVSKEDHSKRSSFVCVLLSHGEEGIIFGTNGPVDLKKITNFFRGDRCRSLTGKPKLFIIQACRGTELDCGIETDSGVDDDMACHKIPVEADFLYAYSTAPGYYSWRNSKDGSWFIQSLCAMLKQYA
Luc interf = luminescence interference (SENP counter-screen); Pre-incubated SENP8/Z-RLRGG-aminoluciferin, luciferase luminescence interference; AID 488919; shares compounds with SENP7 inh; inhibition, % at 12.5 µM; 39% of 6,200 active;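 active = mean inhibition above about 50% when retested at one dose, limit read from the data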;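 note: plate controls were DMSO wells with completed reaction for no effect and substrate without enzyme for full effect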
The depositor's hits bear a star; u = inconclusive; x = no result shown.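 Rule for the calls, unless noted: active = mean inhibition above about 50% in the one-dose retest (limit read from the data); inactive = the rest.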

SMILES	SENP1 FRET inh	SENP8 block-1	SENP6 inh	SENP7 inh	Platelet DG rel	SENP8 block-2	SENP8 conf	SENP6 conf	SENP7 conf	Casp3 select	Luc interf
COc1ccc(N2CCN(C(=O)CN3C(=O)NC4(CCCCCC4)C3=O)CC2)cc1	3	6	14	9	x	-3	x	x	x	x	x
O=C(Nc1ccc(N2CCN(C(=O)c3ccc(Cl)cc3)CC2)cc1)c1ccc2c(c1)OCCO2	1	-9	-11	0	4	8	x	x	x	x	x
COC(=O)c1ccc(CSc2nc3c(c(=O)[nH]2)CCC3)cc1	2	x	x	x	x	4	x	x	x	x	x
N#CC1=C(N)SC(N)=C(C#N)C1c1ccnc2ccccc12	-18	-9	1	-2	7	-306	x	x	x	x	x
CCNC(=O)NC(=O)COC(=O)c1ccccc1SCC(=O)NC(=O)NCC	-133	93*	95*	93*	6	-472	96*	96*	102*	98*	85*
CC(C)(C)c1cc(CNC(=O)C2CCC(=O)N(Cc3ccccc3F)C2)[nH]n1 (stereo unspecified)	0	x	x	x	x	6	x	x	x	x	x
COC(=O)c1sccc1NC(=O)c1cccc(OC)c1	3	-9	-4	-11	-14	17	x	x	x	x	x
Cn1cc(-c2nnc(-c3ccccc3)o2)c2ccccc21	-2	47	-36	68*	1	-339	15	12	15	18	6
NC(=O)c1c(NC(=O)c2cc3ccccc3o2)sc2c1CCC2	-36	25	60*	38	5	-438	14	17	67*	36	18
Cc1cccc(/C=N\NC(=O)c2ccc(Cl)cc2)c1O	-5	12	37	73*	1	2	7	19	29	60*	5
CC(C)c1ccc(Nc2ncccc2C(=O)O)cc1	4	95*	95*	98*	0	10	6	6	10	3	4
Cc1ccc(-c2c(C#N)c(N)n(-c3ccc(C)cc3)c(=O)c2C#N)cc1	1	-7	-14	-5	u	-77	x	x	x	x	x
COc1ccc(-c2csc(Nc3ccccn3)n2)cc1OC	1	10	5	1	-1	0	x	x	x	x	x
O=C(O)Cc1ccc2sc(-c3ccccc3)nc2c1	1	93*	99*	91*	24	-2	96*	97*	101*	97*	96*
Cc1cccc(C(=O)Nc2sc3c(c2C(=O)O)CCCC3)c1	2	93*	93*	70*	-2	-83	97*	98*	102*	95*	79*
COC(=O)c1ccc(Cn2c(C)c(C(=O)Nc3cccc(Oc4ccccc4)c3)sc2=O)o1	3	x	x	x	x	3	x	x	x	x	x
COc1ccc(-c2cn(CCC(=O)O)c(C)n2)cc1	2	81*	85*	25	x	9	-8	85*	94*	27	40
Cc1cccc(/N=C/c2c(O)[nH]c3ccccc23)n1	-12	75*	88*	3	16	-3	4	73*	94*	72*	38
N#Cc1ccccc1OCC(=O)NCC(c1cccs1)N1CCOCC1 (stereo unspecified)	0	3	-19	3	-4	-1	x	x	x	x	x
O=C(C1CCCO1)N1CCN(S(=O)(=O)c2ccc(Cl)cc2)CC1 (stereo unspecified)	1	8	0	-5	-19	5	x	x	x	x	x
c1coc(C2=Nc3cccc4cccc(c34)N2)c1	0	14	50*	5	4	36	-22	-6	-9	-8	-3
CCOC(=O)c1sc2nc3c(cc2c1N)COC(C(C)C)C3 (stereo unspecified)	-95	-3	20	51*	2	-262	12	8	6	18	3
COc1ccccc1CNc1nc(NCc2ccccc2SC)c2sccc2n1	2	x	x	x	x	-31	x	x	x	x	x
CC(=O)C[C@H]1c2ccccc2S(=O)(=O)N1c1ccccc1	0	-7	-7	-7	-7	3	x	x	x	x	x
Cc1nn(-c2ccccc2Cl)c(Cl)c1/C=N/Nc1cccc(C(=O)O)c1	3	97*	97*	95*	5	-7	99*	101*	103*	91*	98*
SMILES	SENP1 FRET inh	SENP8 block-1	SENP6 inh	SENP7 inh	Platelet DG rel	SENP8 block-2	SENP8 conf	SENP6 conf	SENP7 conf	Casp3 select	Luc interf
O=S(=O)([N-]c1nc2ccccc2nc1-[n+]1ccc(CCCc2ccccc2)cc1)c1cccs1	-43	-11	-9	-6	-1	18	x	x	x	x	x
CCOc1cc(/C=C2/SC(=S)N(CC(=O)O)C2=O)ccc1OC(=O)c1cccs1	2	-1	-11	-4	-3	36	x	x	x	x	x
COc1c(Cl)cccc1-c1cn2ccc(C)cc2n1	-2	84*	90*	94*	18	-367	90*	91*	100*	90*	30
Cn1c(COc2ccc(F)cc2)nc2ccccc21	-1	47	62*	61*	5	4	60*	58*	83*	76*	64*
COc1ccc(C(=O)O/N=C(\N)c2ccccc2)c(OC)c1	1	82*	92*	81*	26	9	76*	69*	89*	85*	72*
O=C(Nc1ccccc1)Nc1cccc2nsnc12	-32	91*	95*	95*	10	-73	96*	96*	100*	92*	90*
CCN(CC)Cc1c(O)ccc2c(=O)c(-c3ccc4c(c3)OCCO4)coc12	0	-2	-8	-1	12	-484	x	x	x	x	x
C[C@H](CO)N1C[C@H](C)[C@@H](CN(C)S(=O)(=O)c2ccc(F)cc2)Oc2c(NC(=O)Cc3ccccc3)cccc2C1=O	1	2	8	-4	x	4	x	x	x	x	x
CN(CC(=O)Nc1cccc(F)c1)CC(=O)N1CCc2ccccc21	2	-14	-4	-9	x	4	x	x	x	x	x
O=C(O)c1cc(O)c2c(c1)C(=O)c1cc(O)cc(O)c1C2=O	4	28	52*	-6	4	3	67*	60*	84*	23	72*
Cc1nc(C)n(C(Oc2ccc(Cl)cc2Cl)C(=O)C(C)(C)C)n1 (stereo unspecified)	0	-5	3	-5	12	-3	x	x	x	x	x
COc1ccc(C(=O)Nc2ccc3c(c2)OCCO3)cc1	1	70*	73*	-15	x	22	81*	81*	97*	91*	83*
